Measured values taken from ChEMBL document CHEMBL1149433, “PABA/NO as an anticancer lead: analogue synthesis, structure revision, solution chemistry, reactivity toward glutathione, and in vitro activity” (J Med Chem, 2006).
pIC50: −log10 of the molar value. Values after ≈ are worked out from the molar mass of the structure shown. Active and inactive are the calls of the source. The calls are words filed in the database; no cut-off is given here.

What was measured:
CAKI-1 [1] = assay: Cytotoxicity against human renal cancer CAKI1 cell line at 100 uM; format: functional, cell-based
In short: (§1)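 Cells grown 24 h at 37 °C in RPMI 1640 with 5% FBS and 2 mM L-glutamine before dosing. Compounds were diluted from DMSO stocks to 10^-8 to 10^-4 M (five log concentrations) and incubated 48 h. Cells were TCA-fixed and stained with sulforhodamine B, with OD read at 515 nm. GI50, TGI and LC50 come from percent growth versus log concentration curves.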

LOX IMVI [2] = assay: Cytotoxicity against human melanoma cancer LOXIMVI cell line at 100 uM; format: functional, cell-based; in short: as §1
[3] = Solubility in phosphate buffer at 37 degC; format: physicochemical
In short: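 Maximum solubility was measured in 0.1 M phosphate buffer at pH 7.4 and 37 °C.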

HCT-15 [4] = assay: Cytotoxicity against human colon cancer HCT15 cell line at 100 uM; format: functional, cell-based; in short: as §1
HL-60 = assay: Inhibition of human myeloid leukemia HL60 cell viability; format: functional, cell-based
OVCAR-3 [5] = assay: Cytotoxicity against human ovarian cancer OVACAR3 cell line at 100 uM; format: functional, cell-based; in short: as §1
NIH3T3 = assay: Cytotoxicity against mouse embryonic fibroblast NIH3T3 cell line; format: functional, cell-based
OVCAR-3 [6] = assay: Cytotoxicity against human ovarian cancer OVACAR3 cell line; format: functional; settings: for CC50: read-out: LC50 (the source's name); in short: as §1
LOX IMVI [7] = assay: Cytotoxicity against human melanoma cancer LOXIMVI cell line; format: functional; in short: as §1
CAKI-1 [8] = assay: Cytotoxicity against human renal cancer CAKI1 cell line; format: functional; settings: for CC50: read-out: LC50 (the source's name); in short: as §1
HCT-15 [9] = assay: Cytotoxicity against human colon cancer HCT15 cell line; format: functional; settings: for CC50: read-out: LC50 (the source's name); in short: as §1

| SMILES | Activity (CAKI-1 [1]) | Activity (LOX IMVI [2]) | solubility [3] [µM] | Activity (HCT-15 [4]) | pIC50 (HL-60) | Activity (OVCAR-3 [5]) | pIC50 (NIH3T3) | GI50 (OVCAR-3 [6]) [µM] | TGI (OVCAR-3 [6]) [µM] | CC50 (OVCAR-3 [6]) [µM] | LC50 (concentration giving 50% net cell kill) (LOX IMVI [7]) [µM] | GI50 (CAKI-1 [8]) [µM] | TGI (CAKI-1 [8]) [µM] | CC50 (CAKI-1 [8]) [µM] | GI50 (HCT-15 [9]) [µM] | TGI (HCT-15 [9]) [µM] | CC50 (HCT-15 [9]) [µM] | GI50 (LOX IMVI [7]) [µM] | TGI (LOX IMVI [7]) [µM] |
| --- | --- | --- | --- | --- | --- | --- | --- | --- | --- | --- | --- | --- | --- | --- | --- | --- | --- | --- | --- |
| CN(c1cccc(C(=O)O)c1)c1cc(O/N=[N+](\[O-])N(C)C)c([N+](=O)[O-])cc1[N+](=O)[O-] | inactive | inactive | 3000 (≈ 1260 µg/mL) | inactive | 4.94 | inactive | 4.08 | – | – | – | – | – | – | – | – | – | – | – | – |
| CN(C)/[N+]([O-])=N/Oc1cc(Nc2ccc(C(=O)O)cc2)c([N+](=O)[O-])cc1[N+](=O)[O-] | – | – | > 3000 | – | 5.04 | – | 4.14 | 5.5 | 9 | 100 | – | – | – | – | – | – | – | – | – |
| CN(C)/[N+]([O-])=N/Oc1cc(Nc2cccc(C(=O)O)c2)c([N+](=O)[O-])cc1[N+](=O)[O-] | – | – | > 2000 | – | – | – | 4.10 | 3.9 | 30 | 58 | 60 | 2.2 | 51 | > 100 | 20 | 36 | 68 | – | – |
| CNc1ccc(C(=O)Oc2cc(O/N=[N+](\[O-])N(C)C)c([N+](=O)[O-])cc2[N+](=O)[O-])cc1 | – | – | < 2 | – | 5.20 | – | 5.25 | 2.6 | 6.9 | 2.6 | – | 1.8 | 4 | 8.9 | 2 | 5.3 | 19 | 1.9 | 4.4 |
